Data on four compounds can be found in article PMC3753066 (Nature methods, 2013).

Data set [1] concerns the target MsbA (Escherichia coli, UniProt P60752). The data set is described as follows: MsbA ATPase activity and stability in BPs or detergent. It is filed as biochemical, E. coli. The note with it: for ATPase activity of MsbA solubilized in the reagent: measured in triplicate at 37 °C, 20 mM Tris pH 7.5, 20 mM NaCl, 0.2–0.5 mg/mL. In short, it runs like this: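 E. coli MsbA purified in UDM, then mixed with peptide at 50:1–100:1 molar ratio (peptide:protein). Detergent was removed by dialysis (6 kDa cutoff, 4 °C, 1–2 days, TLC-monitored) and the supernatant kept after 300,000 × g, 2 h, 4 °C. Comparison preparations were in UDM, LMNG, Amphipol A8-35 (5:1 w/w) or MSP1D1/DMPC nanodiscs. Samples (0.2–0.5 mg/mL) were held at RT up to 40 days, with linked-enzyme ATPase read-out, means ± standard error.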

Data set [2] can be described thus: Water solubility of the peptides. It counts as physicochemical.

Values after ≈ are worked out from the molar mass of the structure shown. Starred links: 1 amine or outer side, 2 acyl side, 3 side chain; linkers in the order of their positions; H or OH if unused. Non-standard residues stand in square brackets, D forms with d. Residues, ends and D or L forms follow the SMILES beside them. X1 = CCCCCCCC[C@@H](C(=O)[*:2])N(C)[*:1]; Gly(octyl) = CCCCCCCC[C@H](N)C(=O)O; NMeL = CN[C@@H](CC(C)C)C(=O)O

MsbA, sequence (P60752 whole entry): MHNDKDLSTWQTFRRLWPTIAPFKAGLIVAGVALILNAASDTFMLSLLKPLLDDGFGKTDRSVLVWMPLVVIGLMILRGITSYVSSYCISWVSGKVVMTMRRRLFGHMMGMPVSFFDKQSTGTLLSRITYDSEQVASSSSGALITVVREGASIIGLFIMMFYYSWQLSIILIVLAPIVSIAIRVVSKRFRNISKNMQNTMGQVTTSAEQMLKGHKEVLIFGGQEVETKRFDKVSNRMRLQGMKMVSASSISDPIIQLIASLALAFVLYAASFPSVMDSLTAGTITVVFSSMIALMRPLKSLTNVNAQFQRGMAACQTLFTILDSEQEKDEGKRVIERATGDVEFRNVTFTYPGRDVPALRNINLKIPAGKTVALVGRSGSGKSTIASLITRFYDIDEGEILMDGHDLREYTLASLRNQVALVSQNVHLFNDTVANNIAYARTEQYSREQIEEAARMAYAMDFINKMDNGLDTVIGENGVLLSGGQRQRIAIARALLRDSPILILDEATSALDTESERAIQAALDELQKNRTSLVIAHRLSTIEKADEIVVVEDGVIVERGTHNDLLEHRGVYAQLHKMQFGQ

As for `CCCCCCCC[C@H](NC(C)=O)C(=O)N[C@@H](CO)C(=O)N[C@@H](CC(C)C)C(=O)N[C@@H](CO)C(=O)N(C)[C@@H](CC(C)C)C(=O)N[C@@H](CC(=O)O)C(=O)N[C@@H](CCCCCCCC)C(=O)N[C@@H](CC(=O)O)C(N)=O` [BP-1] (Ac-[Gly(octyl)]SLS[NMeL]D[Gly(octyl)]D-NH2), the “change of MsbA ATPase activity on incubation” value in data set [1] (40 days of incubation at RT) is “little change”. Also, the “ATPase activity of MsbA solubilized in the reagent” value in data set [1] is listed as ~ 4 μmol/min/mg. Besides, the solubility (as a rule, the dissolved amount per volume that the medium holds) in data set [2] is approximately 3000 µM (≈ 3130 µg/mL).
The compound `CCCCCCCC[C@H](NC(C)=O)C(=O)N[C@@H](CO)C(=O)N(C)[C@@H](CC(C)C)C(=O)N[C@@H](CO)C(=O)N(C)[C@@H](CC(C)C)C(=O)N[C@@H](CC(=O)O)C(=O)N[C@@H](CCCCCCCC)C(=O)N[C@@H](CC(=O)O)C(N)=O` [BP-2] (Ac-[Gly(octyl)]S[NMeL]S[NMeL]D[Gly(octyl)]D-NH2) displayed a solubility in data set [2] of approximately 3000 µM (≈ 3170 µg/mL).
With `CCCCCCCC[C@H](NC(C)=O)C(=O)N[C@@H](CO)C(=O)N(C)[C@@H](CC(C)C)C(=O)N[C@@H](CO)C(=O)N(C)[C@@H](CC(C)C)C(=O)N[C@@H](CC(=O)O)C(=O)N(C)[C@@H](CCCCCCCC)C(=O)N[C@@H](CC(=O)O)C(N)=O` [BP-3] (Ac-[Gly(octyl)]S[NMeL]S[NMeL]D[X1]D-NH2), the solubility in data set [2] is approximately 1000 µM (≈ 1070 µg/mL).
As to `CCCCCCCCCCCO[C@@H]1O[C@H](CO)[C@@H](O[C@H]2O[C@H](CO)[C@@H](O)[C@H](O)[C@H]2O)[C@H](O)[C@H]1O` [UDM, β-D-undecylmaltoside, reference compound], the “ATPase activity of MsbA solubilized in the reagent” value in data set [1] came out at 2.2 µmol/min/mg. Besides, the “loss of MsbA ATPase activity” value in data set [1] (within the first day of incubation at RT, accompanied by protein precipitation) is ~ 80%.
